Assays:
HeLa = experiment: Cytostatic activity against human HeLa cells after 3 days by coulter ZI particle counting analysis; assay type: functional, cell-based; settings: 72 h
How it was run: (§1)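 Cells seeded in 96-well plates and grown with or without serial dilutions of compound, 2 days for L1210 and 3 days for CEM and HeLa. IC50 taken as concentration inhibiting cell proliferation by 50%.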

L1210 = experiment: Cytostatic activity against mouse L1210 cells after 2 days by coulter ZI particle counting analysis; assay type: functional, cell-based; settings: L1210, 48 h; how it was run: as §1
CCRF-CEM = experiment: Cytostatic activity against human CEM cells after 3 days by coulter ZI particle counting analysis; assay type: functional, cell-based; settings: 72 h; how it was run: as §1
Felid alphaherpesvirus 1 = experiment: Antiviral activity against Feline herpesvirus infected in cat CRFK cells assessed as inhibition of virus-induced cytopathicity; assay type: functional, organism-based; settings: Felid alphaherpesvirus 1, CRFK
How it was run: (§2)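 Confluent monolayers (HEL for HSV-1 KOS and HSV-2 G; CRFK for feline herpes virus) in 96-well plates inoculated with 100 CCID50 of virus in presence of varying compound concentrations (100, 20, 4, … μM). Cytopathicity scored when complete in untreated infected controls; EC50 = concentration inhibiting virus-induced cytopathicity by 50%.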

Human alphaherpesvirus 2 = experiment: Antiviral activity against Herpes simplex virus 2 G infected in human HEL cells assessed as inhibition of virus-induced cytopathicity; assay type: functional, organism-based; settings: Human alphaherpesvirus 2, strain G; how it was run: as §2
Human alphaherpesvirus 1 = experiment: Antiviral activity against Herpes simplex virus 1 KOS infected in human HEL cells assessed as inhibition of virus-induced cytopathicity; assay type: functional, organism-based; settings: Human alphaherpesvirus 1, KOS; how it was run: as §2

Structure (SMILES)	IC50 (HeLa)	IC50 (L1210)	IC50 (CCRF-CEM)	EC50 (Felid alphaherpesvirus 1)	EC50 (Human alphaherpesvirus 2)	EC50 (Human alphaherpesvirus 1)
CCOP(=O)(CCCn1cc(Cn2c(=O)n(C(=O)c3ccccc3)c(=O)c3ccccc32)nn1)OCC	129 µM	> 200 µM	44 µM	24 µM	17 µM	17 µM
CCOP(=O)(CCCn1cc(Cn2ccc(=O)n(C(=O)c3ccccc3)c2=O)nn1)OCC	> 200 µM	> 200 µM	> 200 µM	> 200 µM	> 200 µM	> 200 µM
